ChEMBL document CHEMBL4425169 (ACS Med Chem Lett, 2016)
Activity calls are given as the source filed them. No cut-off for these calls is given here.

Assays:
[1] = molecular target: Voltage-gated inwardly rectifying potassium channel KCNH2 (Homo sapiens, UniProt Q12809); assay: Inhibition of human ERG after 6 mins by electrophysiological assay
Rattus norvegicus [2] = assay: Diuretic activity in Sprague-Dawley rat at 3 mg/kg via oral gavage administered 30 mins prior to void induction by loading saline measured upto 4 hrs relative to vehicle treated control; assay type: functional
Summary of the method: (§1)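 Acute 4 h study in Sprague-Dawley rats after oral dosing, n = 5 per group. Urine volume and sodium and potassium excretion were expressed as fold increase over vehicle-treated animals. Significance was tested versus vehicle (p < 0.05 or p < 0.01).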

Rattus norvegicus [3] = assay: Diuretic activity in Sprague-Dawley rat at 10 mg/kg via oral gavage administered 30 mins prior to void induction by loading saline measured upto 4 hrs relative to vehicle treated control; assay type: functional; summary of the method: as §1
Rattus norvegicus [4] = assay: Natriuretic activity in Sprague-Dawley rat at 10 mg/kg via oral gavage administered 30 mins prior to void induction by loading saline measured upto 4 hrs relative to vehicle treated control; assay type: functional; summary of the method: as §1
Rattus norvegicus [5] = assay: Diuretic activity in Sprague-Dawley rat at 1 mg/kg via oral gavage administered 30 mins prior to void induction by loading saline measured upto 4 hrs relative to vehicle treated control; assay type: functional
Summary of the method: (§2)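 Acute rat diuresis model in male-unspecified Sprague-Dawley rats, single oral dose, urine collected over 4 h. Urine volume, sodium excretion and potassium excretion expressed as fold increase over vehicle-treated controls; n = 5 per group; significance tested against vehicle.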

Rattus norvegicus [6] = assay: Natriuretic activity in Sprague-Dawley rat at 1 mg/kg via oral gavage administered 30 mins prior to void induction by loading saline measured upto 4 hrs relative to vehicle treated control; assay type: functional; summary of the method: as §2
Rattus norvegicus [7] = assay: Kaliuretic activity in Sprague-Dawley rat at 3 mg/kg via oral gavage administered 30 mins prior to void induction by loading saline measured upto 4 hrs relative to vehicle treated control; assay type: functional; summary of the method: as §2
Rattus norvegicus [8] = assay: Kaliuretic activity in Sprague-Dawley rat at 0.3 mg/kg via oral gavage administered 30 mins prior to void induction by loading saline measured upto 4 hrs relative to vehicle treated control; assay type: functional; summary of the method: as §2
[9] = Clearance in rat at 1 mg/kg, iv or 2 mg/kg, po; assay type: ADME, organism-based; conditions: in vivo
Summary of the method: (§3)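 Rats dosed once at 1 mg/kg IV and, separately, 2 mg/kg PO, with n = 3. Derived parameters were plasma clearance, Vdss, dose-normalized oral AUC (μM·h·kg/mg), half-life, and oral bioavailability (F%).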

[10] = Clearance in dog at 1 mg/kg, iv or 2 mg/kg, po; assay type: ADME, organism-based, Canis lupus familiaris; conditions: in vivo
[11] = Dose normalized AUC in dog at 2 mg/kg, po; assay type: ADME, organism-based, Canis lupus familiaris; conditions: in vivo
[12] = Half life in dog at 1 mg/kg, iv or 2 mg/kg, po; assay type: ADME, organism-based, Canis lupus familiaris; conditions: in vivo
[13] = Oral bioavailability in dog at 2 mg/kg; assay type: ADME, organism-based, Canis lupus familiaris; conditions: in vivo
[14] = Drug metabolism in human hepatocytes assessed as oxidation at 1 uM measured at 120 mins; assay type: ADME, cell-based, Hepatocyte; conditions: read-out: Drug metabolism
[15] = Drug metabolism in rat hepatocytes assessed as lactone hydrolysis at 1 uM measured at 120 mins; assay type: ADME, cell-based, Hepatocyte; conditions: read-out: Drug metabolism
[16] = Drug metabolism in dog hepatocytes assessed as lactone hydrolysis at 1 uM measured at 120 mins; assay type: ADME, cell-based, Canis lupus familiaris, Hepatocyte; conditions: read-out: Drug metabolism
[17] = Drug metabolism in rat hepatocytes assessed as glucuronidation at 1 uM measured at 120 mins; assay type: ADME, cell-based, Hepatocyte; conditions: read-out: Drug metabolism
[18] = Drug metabolism in dog hepatocytes assessed as glucuronidation at 1 uM measured at 120 mins; assay type: ADME, cell-based, Canis lupus familiaris, Hepatocyte; conditions: read-out: Drug metabolism
[19] = Half life in human; assay type: ADME
[20] = molecular target: T1, Inward rectifier potassium channel 2 (Homo sapiens, UniProt P63252); assay: Inhibition of Kir2.1 (unknown origin) upto 30 uM
T1 sequence (P63252 whole entry): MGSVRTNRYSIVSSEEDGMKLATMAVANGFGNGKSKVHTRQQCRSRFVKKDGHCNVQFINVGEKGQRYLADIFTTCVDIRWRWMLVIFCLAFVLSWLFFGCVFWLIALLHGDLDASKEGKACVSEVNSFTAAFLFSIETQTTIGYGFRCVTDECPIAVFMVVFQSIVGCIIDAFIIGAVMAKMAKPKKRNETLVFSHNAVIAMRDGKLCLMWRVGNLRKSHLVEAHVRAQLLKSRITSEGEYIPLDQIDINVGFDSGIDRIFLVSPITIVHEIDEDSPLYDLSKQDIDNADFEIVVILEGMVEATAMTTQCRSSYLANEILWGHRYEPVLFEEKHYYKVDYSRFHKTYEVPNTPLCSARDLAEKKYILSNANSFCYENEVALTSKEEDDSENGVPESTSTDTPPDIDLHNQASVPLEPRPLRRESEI

[21] = molecular target: T2, Inward rectifier potassium channel 4 (Homo sapiens) (UniProt P48050); assay: Inhibition of Kir2.3 (unknown origin) upto 30 uM
T2 sequence (whole entry): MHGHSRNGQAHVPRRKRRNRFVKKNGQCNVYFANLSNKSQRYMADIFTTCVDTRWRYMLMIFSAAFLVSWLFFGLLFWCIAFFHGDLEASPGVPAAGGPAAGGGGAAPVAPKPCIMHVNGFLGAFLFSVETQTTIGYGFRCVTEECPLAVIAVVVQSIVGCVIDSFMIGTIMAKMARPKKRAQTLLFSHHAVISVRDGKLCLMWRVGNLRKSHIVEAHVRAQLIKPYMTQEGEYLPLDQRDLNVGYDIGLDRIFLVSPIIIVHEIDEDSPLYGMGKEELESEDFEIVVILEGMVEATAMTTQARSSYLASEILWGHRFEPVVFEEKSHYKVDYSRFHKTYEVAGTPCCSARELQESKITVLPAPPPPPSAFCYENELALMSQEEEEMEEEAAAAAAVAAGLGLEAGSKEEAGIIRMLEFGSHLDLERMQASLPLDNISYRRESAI

[22] = molecular target: Sodium channel protein type 5 subunit alpha (Homo sapiens, UniProt Q14524); assay: Inhibition of Nav1.5 (unknown origin)
Cytochrome P450 2C9 = Cytochrome P450 2C9 (Homo sapiens, UniProt P11712); assay: Reversible inhibition of human CYP2C9; assay type: ADME
Acetylcholinesterase = Acetylcholinesterase (Homo sapiens, UniProt P22303); assay: Inhibition of ACES (unknown origin)
[23] = molecular target: Somatostatin receptor type 1 (Homo sapiens, UniProt P30872); assay: Inhibition of somatostatin receptor subtype 1 (unknown origin)
[24] = Cardiotoxicity in vagotomized cardiovascular dog model assessed as effect on PR interval at plasma concentration <= 11.6 uM at 1 to 7 mg/kg, iv administered during three sequential 30 min periods; assay type: toxicity, organism-based, Canis lupus familiaris; conditions: in vivo, 0.5 h
Summary of the method: (§4)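 Anesthetized, vagotomized dogs received IV infusions over sequential periods at 1, 2 and 7 mg/kg (10 mg/kg cumulative). Heart rate, mean arterial pressure and ECG intervals (PR, QRS, QT/QTc) were recorded predose and during each infusion period. Plasma concentrations were measured.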

[25] = Cardiotoxicity in vagotomized cardiovascular dog model assessed as effect on QT/QTc interval at plasma concentration <= 11.6 uM at 1 to 7 mg/kg, iv administered during three sequential 30 min periods; assay type: toxicity, organism-based, Canis lupus familiaris; conditions: in vivo, 0.5 h; summary of the method: as §4
Rattus norvegicus [26] = assay: Antihypertensive activity in spontaneously hypertensive rat assessed as reduction in systolic blood pressure at 1 mg/kg via oral gavage qd administered for 4 days measured on day 4 by telemetry (reference value: 2.5 +/- 2.2 mmHg); assay type: functional
[27] = Half life in rat at 1 mg/kg, iv or 2 mg/kg, po; assay type: ADME, organism-based; conditions: in vivo; summary of the method: as §3
[28] = Drug metabolism in bile duct cannulated rat assessed as glucuronidation; assay type: ADME

Voltage-gated inwardly rectifying potassium channel KCNH2, sequence (Q12809 whole entry): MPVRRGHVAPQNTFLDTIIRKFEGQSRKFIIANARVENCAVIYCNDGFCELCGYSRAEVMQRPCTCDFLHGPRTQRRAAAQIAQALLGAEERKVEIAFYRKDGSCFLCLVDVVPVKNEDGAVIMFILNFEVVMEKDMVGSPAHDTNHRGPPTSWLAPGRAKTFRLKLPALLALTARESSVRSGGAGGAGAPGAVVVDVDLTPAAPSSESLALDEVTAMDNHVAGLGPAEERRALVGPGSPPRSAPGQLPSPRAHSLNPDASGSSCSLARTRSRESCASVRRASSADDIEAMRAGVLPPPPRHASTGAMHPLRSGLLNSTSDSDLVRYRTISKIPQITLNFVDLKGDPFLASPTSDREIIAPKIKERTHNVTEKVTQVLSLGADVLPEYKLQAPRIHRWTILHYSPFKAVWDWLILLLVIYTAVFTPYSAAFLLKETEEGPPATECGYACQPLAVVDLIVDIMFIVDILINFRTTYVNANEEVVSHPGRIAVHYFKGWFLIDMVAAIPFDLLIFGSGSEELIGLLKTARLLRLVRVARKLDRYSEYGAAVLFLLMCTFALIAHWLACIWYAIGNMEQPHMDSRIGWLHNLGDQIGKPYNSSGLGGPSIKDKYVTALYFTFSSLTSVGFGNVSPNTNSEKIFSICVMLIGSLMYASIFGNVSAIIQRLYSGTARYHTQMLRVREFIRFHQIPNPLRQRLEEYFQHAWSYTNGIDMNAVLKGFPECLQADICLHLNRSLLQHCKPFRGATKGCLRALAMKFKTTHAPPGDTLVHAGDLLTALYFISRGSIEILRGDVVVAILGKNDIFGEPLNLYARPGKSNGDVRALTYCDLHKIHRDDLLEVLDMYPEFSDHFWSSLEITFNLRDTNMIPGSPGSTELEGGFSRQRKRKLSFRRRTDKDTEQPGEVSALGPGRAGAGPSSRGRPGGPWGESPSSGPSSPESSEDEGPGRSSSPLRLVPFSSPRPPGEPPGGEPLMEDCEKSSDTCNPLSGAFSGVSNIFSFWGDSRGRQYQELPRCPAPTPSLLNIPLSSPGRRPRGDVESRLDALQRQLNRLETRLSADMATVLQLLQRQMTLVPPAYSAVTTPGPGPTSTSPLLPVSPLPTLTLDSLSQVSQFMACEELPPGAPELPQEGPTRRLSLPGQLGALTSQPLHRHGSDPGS
Sodium channel protein type 5 subunit alpha, sequence (Q14524 whole entry): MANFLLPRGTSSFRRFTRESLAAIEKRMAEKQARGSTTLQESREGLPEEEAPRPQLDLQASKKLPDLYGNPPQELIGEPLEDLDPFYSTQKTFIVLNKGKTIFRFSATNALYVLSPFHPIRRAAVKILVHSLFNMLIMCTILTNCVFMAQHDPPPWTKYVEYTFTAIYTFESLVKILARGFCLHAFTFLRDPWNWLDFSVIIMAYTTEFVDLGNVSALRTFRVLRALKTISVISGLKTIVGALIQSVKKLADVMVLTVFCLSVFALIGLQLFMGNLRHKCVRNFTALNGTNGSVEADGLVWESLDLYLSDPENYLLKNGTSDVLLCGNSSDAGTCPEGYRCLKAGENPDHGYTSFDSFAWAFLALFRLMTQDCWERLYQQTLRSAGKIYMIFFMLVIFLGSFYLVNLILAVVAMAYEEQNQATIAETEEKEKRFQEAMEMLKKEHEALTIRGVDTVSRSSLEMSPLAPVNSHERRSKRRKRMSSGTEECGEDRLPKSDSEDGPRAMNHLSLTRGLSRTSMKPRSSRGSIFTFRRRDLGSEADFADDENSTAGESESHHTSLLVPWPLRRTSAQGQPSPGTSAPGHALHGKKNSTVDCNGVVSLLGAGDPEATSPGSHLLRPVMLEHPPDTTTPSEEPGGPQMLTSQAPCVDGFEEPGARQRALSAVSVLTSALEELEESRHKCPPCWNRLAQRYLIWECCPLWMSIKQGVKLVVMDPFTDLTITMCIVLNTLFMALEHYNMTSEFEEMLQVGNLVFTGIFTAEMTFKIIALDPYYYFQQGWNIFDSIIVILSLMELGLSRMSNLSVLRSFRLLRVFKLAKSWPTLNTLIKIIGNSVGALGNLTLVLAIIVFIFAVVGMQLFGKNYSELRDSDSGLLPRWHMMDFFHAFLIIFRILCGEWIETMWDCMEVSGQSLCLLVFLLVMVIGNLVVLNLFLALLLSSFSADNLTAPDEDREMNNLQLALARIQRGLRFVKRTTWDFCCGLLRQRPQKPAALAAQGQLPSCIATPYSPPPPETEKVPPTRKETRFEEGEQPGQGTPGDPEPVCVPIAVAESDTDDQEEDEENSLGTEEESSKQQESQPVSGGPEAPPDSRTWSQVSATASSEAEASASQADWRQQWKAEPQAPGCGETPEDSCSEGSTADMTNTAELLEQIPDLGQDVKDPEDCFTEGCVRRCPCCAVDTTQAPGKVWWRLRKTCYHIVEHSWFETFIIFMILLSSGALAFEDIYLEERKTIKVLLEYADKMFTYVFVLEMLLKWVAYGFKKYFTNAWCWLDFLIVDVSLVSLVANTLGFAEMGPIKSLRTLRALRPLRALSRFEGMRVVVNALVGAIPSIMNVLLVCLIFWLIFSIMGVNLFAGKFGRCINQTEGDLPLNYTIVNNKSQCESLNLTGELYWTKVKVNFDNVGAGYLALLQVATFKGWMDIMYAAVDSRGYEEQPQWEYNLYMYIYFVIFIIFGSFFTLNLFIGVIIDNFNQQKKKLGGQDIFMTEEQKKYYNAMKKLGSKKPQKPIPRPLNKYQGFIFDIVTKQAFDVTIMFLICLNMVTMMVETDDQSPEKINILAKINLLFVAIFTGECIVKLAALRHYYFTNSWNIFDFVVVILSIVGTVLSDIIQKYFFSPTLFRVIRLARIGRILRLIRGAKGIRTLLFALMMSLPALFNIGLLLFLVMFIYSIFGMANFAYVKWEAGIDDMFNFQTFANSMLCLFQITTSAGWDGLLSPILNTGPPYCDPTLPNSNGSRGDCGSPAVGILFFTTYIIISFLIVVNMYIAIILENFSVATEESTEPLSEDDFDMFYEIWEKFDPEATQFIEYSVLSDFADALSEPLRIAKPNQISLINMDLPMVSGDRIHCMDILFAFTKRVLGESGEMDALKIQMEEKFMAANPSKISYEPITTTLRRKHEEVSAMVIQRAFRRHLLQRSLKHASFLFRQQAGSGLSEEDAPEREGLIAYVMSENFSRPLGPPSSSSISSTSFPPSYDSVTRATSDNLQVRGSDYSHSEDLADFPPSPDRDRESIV
Somatostatin receptor type 1, sequence (P30872 whole entry): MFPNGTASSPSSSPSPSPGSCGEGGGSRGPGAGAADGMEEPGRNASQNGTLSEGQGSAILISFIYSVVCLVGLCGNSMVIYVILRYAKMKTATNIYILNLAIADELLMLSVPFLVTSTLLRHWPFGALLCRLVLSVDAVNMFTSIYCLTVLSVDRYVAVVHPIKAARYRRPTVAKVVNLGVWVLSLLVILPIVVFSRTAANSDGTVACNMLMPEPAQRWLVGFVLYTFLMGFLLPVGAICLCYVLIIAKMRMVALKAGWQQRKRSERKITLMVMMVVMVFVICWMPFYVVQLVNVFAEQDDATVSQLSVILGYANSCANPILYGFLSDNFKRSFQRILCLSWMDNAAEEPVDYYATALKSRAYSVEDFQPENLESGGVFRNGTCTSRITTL
Acetylcholinesterase, sequence (P22303 whole entry): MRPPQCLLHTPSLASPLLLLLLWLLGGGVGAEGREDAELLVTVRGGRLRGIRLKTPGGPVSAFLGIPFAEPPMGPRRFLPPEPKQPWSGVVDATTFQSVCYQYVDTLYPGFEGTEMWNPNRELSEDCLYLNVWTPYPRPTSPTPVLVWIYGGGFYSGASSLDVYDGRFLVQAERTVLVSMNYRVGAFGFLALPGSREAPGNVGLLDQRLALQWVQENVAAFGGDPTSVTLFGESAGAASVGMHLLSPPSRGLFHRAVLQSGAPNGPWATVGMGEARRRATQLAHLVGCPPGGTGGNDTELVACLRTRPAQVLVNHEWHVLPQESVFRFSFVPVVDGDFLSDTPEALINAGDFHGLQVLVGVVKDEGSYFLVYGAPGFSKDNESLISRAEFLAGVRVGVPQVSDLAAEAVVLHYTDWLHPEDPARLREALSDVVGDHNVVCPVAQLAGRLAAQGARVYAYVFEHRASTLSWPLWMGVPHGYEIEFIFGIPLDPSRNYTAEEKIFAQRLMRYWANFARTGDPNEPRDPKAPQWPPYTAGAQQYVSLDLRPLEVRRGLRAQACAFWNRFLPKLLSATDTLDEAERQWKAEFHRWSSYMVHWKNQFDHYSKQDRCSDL
Cytochrome P450 2C9, sequence (P11712 whole entry): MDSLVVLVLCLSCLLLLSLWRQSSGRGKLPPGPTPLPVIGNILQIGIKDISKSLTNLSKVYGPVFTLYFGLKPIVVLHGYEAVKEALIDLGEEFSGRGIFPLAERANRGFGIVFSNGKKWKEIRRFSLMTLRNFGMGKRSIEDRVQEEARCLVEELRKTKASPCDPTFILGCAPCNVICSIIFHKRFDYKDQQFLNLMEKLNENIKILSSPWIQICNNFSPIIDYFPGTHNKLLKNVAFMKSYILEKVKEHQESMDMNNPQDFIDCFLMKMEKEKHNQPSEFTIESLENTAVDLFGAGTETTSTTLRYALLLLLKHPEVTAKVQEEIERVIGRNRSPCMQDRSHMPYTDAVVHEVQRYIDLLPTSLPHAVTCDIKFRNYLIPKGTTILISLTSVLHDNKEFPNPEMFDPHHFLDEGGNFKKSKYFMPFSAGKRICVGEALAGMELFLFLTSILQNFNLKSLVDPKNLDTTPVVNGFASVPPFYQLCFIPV

## Cc1c([C@@H](O)CN2CCN(C[C@H](O)c3ccc4c(c3C)COC4=O)CC2)ccc2c1COC2=O [MK-7145]
[1]
  IC50: 22 µM
Rattus norvegicus [2]
  fold change (FC): 9
Rattus norvegicus [3]
  fold change (FC): 9.4
Rattus norvegicus [4]
  fold change (FC): 8.5
Rattus norvegicus [5]
  fold change (FC): 8.6
Rattus norvegicus [6]
  fold change (FC): 8.6
Rattus norvegicus [7]
  fold change (FC): 1.4
Rattus norvegicus [8]
  fold change (FC): 2.1
[9]
  clearance: 56 mL/min/kg
[10]
  clearance: 56 mL/min/kg
[11]
  AUC/dose: 0.32 µM·kg·h/mg
[12]
  half-life: 102 min
[13]
  bioavailability: 51%
[14]
  metabolised at 2 h, 1 µM: 15 to 37%
[15]
  metabolised at 2 h, 1 µM: < 1%
[16]
  metabolised at 2 h, 1 µM: < 1%
[17]
  metabolised at 2 h, 1 µM: < 1%
[18]
  metabolised at 2 h, 1 µM: < 1%
[19]
  half-life: 300 min
[20]
  inhibition (INH): Not Active
[21]
  inhibition: inactive
[22]
  IC50: > 30 µM
Cytochrome P450 2C9
  IC50: > 50 µM
Acetylcholinesterase
  IC50: 9.94 µM
[23]
  IC50: 2630 nM
[24]
  Activity: Non-Toxic
[25]
  Activity: Non-Toxic
Rattus norvegicus [26]
  Activity: 9.4 mmHg
[27]
  half-life: 66 min
[28]
  Drug metabolism: Metabolite_Detected
